What was measured:
[1] = DPPH free radical scavenging assay; format: physicochemical; details: ascorbic acid as reference
Procedure, shortened: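 DPPH (4 mg/100 ml in methanol) was mixed with test compound or ascorbic acid at 1 to 500 µg/ml in methanol. The control was DPPH plus methanol, and methanol alone served as blank. Samples were incubated 20–30 min at 37 °C and the decrease in absorbance at 515 nm read. Percentage scavenging was calculated from control versus sample absorbance, in triplicate.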

HaCaT cells = assay: MTT cytotoxicity assay; format: cell-based, human; details: 100 µg/mL
Procedure, shortened: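 HaCaT keratinocytes were grown in DMEM with 10% FBS and 1% antibiotic-antimycotic at 37 °C, 5% CO₂. Cells were seeded at 1 × 10⁴/well for 24 h, then exposed to 1 to 100 µg/mL for 48 h, with 5-FU as the positive control and untreated cells as baseline. MTT (5 mg/mL) was added for 4 h, then SDS/DMF lysis buffer for 2 h, and plates read at 570 nm as percentage proliferation. Lower concentrations were retested to derive IC50 ± SE.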

[2] = tested on: Dengue virus type-2 (DENV2) in BHK-21 cells; assay: Cytopathic effect; format: cell-based; details: DENV2-infected BHK-21 cells; concentrations within MNTD
Procedure, shortened: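 Maximal non-toxic dose in BHK-21 cells was first set by MTT. Cells were seeded at 1 × 10⁵/well and infected with DENV2 (MOI 0.02, DMEM with 2% FBS) for 1 h at 37 °C, 5% CO₂. At 1 h post-infection, compounds diluted in DMEM (2% FBS) within the non-toxic range were added, with castanospermine as the positive control. CPE was scored by phase-contrast microscopy, in triplicate.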

BHK-21 cells = assay: MTT assay for Maximum Non-Toxic Dose; format: cell-based

Row | Structure (SMILES) | DPPH radical scavenging IC50 [1] [µg/mL] | Cell death (HaCaT cells) | Inhibition / reduction in cytopathic effects [2] | Maximal non-toxic dose (MNTD) (BHK-21 cells) [µg/mL]
1 | Cc1ccc(S(=O)(=O)[O-])cc1.Nc1c([I+]c2ccccc2)c(=O)oc2ccccc12 [Compound T2, 4-amino-3-phenyliodoniocoumarin tosylate] | ≥ 50 | more than 60% | up to 12% | –
2 | O=c1oc2ccccc2c(Nc2ccccc2)c1I [Compound T4, 3-iodo-4-phenylaminocoumarin] | – | more than 60% | up to 12% | 1
3 | Nc1cc(=O)oc2ccccc12 [Compound T1, 4-aminocoumarin] | – | very low percentages of cell death | did not exhibit significant inhibition of cytopathic effects | 2.5
4 | O[C@H]1[C@H](O)[C@@H](O)CN2CC[C@H](O)[C@H]12 [castanospermine, reference compound] | – | – | 68% | –
5 | O=c1cc(Nc2ccccc2)c2ccccc2o1 [Compound T5, 4-phenylaminocoumarin] | – | very low percentages of cell death | did not exhibit significant inhibition of cytopathic effects | 0.1
6 | O=c1oc2ccccc2c(N(c2ccccc2)c2ccccc2)c1I [Compound T6, 4-diphenylamino-3-iodocoumarin] | – | very low percentages of cell death | did not exhibit significant inhibition of cytopathic effects | 0.1
